Tests used:
ABCG2 = molecular target: T1, ABCG2 (Homo sapiens, UniProt Q9UNQ0); test: Inhibition of ABCG2 (unknown origin) transfected in HEK293 cells assessed as inhibition of mitoxantrone efflux at 5 uM after 30 mins by flow cytometry relative to control; assay type: cell-based; conditions: HEK293 cells transfected with ABCG2, probe mitoxantrone
T1 sequence (Q9UNQ0 whole entry): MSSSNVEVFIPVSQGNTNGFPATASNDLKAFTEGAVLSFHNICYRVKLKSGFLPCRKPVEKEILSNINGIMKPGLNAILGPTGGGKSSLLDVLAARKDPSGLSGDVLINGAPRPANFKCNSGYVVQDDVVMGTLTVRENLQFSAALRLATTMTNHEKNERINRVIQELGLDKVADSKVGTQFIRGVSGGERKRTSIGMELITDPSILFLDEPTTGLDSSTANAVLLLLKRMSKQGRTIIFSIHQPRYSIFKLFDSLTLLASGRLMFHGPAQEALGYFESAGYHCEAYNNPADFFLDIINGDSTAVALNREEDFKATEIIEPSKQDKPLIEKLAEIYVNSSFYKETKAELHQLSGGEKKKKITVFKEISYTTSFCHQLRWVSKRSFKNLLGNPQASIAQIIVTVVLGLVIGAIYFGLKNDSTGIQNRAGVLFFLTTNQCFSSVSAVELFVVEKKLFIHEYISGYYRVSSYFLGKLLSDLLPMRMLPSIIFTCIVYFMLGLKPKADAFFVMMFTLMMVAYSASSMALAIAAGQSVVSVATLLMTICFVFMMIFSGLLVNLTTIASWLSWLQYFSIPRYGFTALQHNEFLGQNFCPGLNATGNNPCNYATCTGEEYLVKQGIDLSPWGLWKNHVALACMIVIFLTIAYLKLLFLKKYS
Procedure, shortened: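 HEK293-ABCG2 cells (1.5 × 10⁵/well, grown 48 h) exposed to 5 μM mitoxantrone for 30 min at 37 °C with compound (increasing concentrations up to 10 μM); washed, trypsinized, FL4 flow cytometry, ≥10 000 events.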

[1] = molecular target: T2, Broad substrate specificity ATP-binding cassette transporter ABCG2 (Homo sapiens, UniProt Q9UNQ0); test: Inhibition of ABCG2 (unknown origin) transfected in HEK293 cells assessed as inhibition of mitoxantrone efflux after 30 mins by flow cytometry relative to control; assay type: cell-based
T2 sequence (Q9UNQ0 whole entry): T1 sequence (Q9UNQ0 whole entry)

[2] = molecular target: T2, Broad substrate specificity ATP-binding cassette transporter ABCG2; test: Inhibition of human ABCG2 transfected in Sf9 insect cells assessed as inhibition of basal ATPase activity in absence of substrate drug after 30 mins by colorimetry; conditions: sf9, 0.5 h
Procedure, shortened: (§1)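 Cholesterol-loaded membranes from Sf9 cells overexpressing human ABCG2 (0.5 mg/mL; 10 μg/sample) in 50 mM Tris-HCl, 50 mM NaCl, pH 8.0, with or without 0.33 mM orthovanadate, no transport substrate; started with 3.9 mM ATP-Mg, 30 min at 37 °C; stopped with SDS; phosphate released read with molybdate/ascorbic acid at 880 nm; vanadate-sensitive basal activity taken as 100%.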

[3] = molecular target: T2, Broad substrate specificity ATP-binding cassette transporter ABCG2; test: Inhibition of ABCG2 (unknown origin) transfected in HEK293 cells assessed as inhibition of mitoxantrone efflux at 5 uM after 30 mins in presence of 0.1 uM (2E,2'E)-1,1'-(1,4-Phenylene)bis(3-(2,6-dimethoxyphenyl)-prop-2-en-1-one) by flow cytometry; assay type: cell-based
ABCG2 ATPase [4] = molecular target: T3, ABCG2 ATPase (Homo sapiens, UniProt Q9UNQ0); test: Activation of human ABCG2 transfected in Sf9 insect cells assessed as stimulation of basal ATPase activity in absence of substrate drug after 30 mins by colorimetry; conditions: Sf9 insect cells transfected with human ABCG2, read-out: FC; procedure, shortened: as §1
T3 sequence (Q9UNQ0 whole entry): T1 sequence (Q9UNQ0 whole entry)

HEK293 [5] = test: Cytotoxicity against HEK293 cells overexpressing ABCG2 at 0.5 uM after 72 hrs by MTT assay; assay type: ADME, cell-based; conditions: human, hek293, 72 h
Procedure, shortened: (§2)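 HEK293-ABCG2 and vector-control HEK293-pcDNA3.1 cells were seeded at 1 × 10⁴/well and grown 24 h, then exposed 72 h to mitoxantrone (0–25 nM). ABCG2 cells were also given bis-chalcone at 0.1 or 0.5 μM. MTT was added for 4 h, formazan dissolved in DMSO/ethanol (1:1) and read at 570 nm. IC50 = mitoxantrone concentration giving 50% survival.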

[6] = molecular target: ATP-dependent translocase ABCB1 (Homo sapiens, UniProt P08183); test: Inhibition of ABCB1 (unknown origin) transfected in mouse NIH/3T3 cells assessed as inhibition of mitoxantrone efflux up to 10 uM after 30 mins by flow cytometry relative to control; assay type: cell-based; conditions: nih/3t3, 0.5 h
Chain of ATP-dependent translocase ABCB1 (P08183 whole entry): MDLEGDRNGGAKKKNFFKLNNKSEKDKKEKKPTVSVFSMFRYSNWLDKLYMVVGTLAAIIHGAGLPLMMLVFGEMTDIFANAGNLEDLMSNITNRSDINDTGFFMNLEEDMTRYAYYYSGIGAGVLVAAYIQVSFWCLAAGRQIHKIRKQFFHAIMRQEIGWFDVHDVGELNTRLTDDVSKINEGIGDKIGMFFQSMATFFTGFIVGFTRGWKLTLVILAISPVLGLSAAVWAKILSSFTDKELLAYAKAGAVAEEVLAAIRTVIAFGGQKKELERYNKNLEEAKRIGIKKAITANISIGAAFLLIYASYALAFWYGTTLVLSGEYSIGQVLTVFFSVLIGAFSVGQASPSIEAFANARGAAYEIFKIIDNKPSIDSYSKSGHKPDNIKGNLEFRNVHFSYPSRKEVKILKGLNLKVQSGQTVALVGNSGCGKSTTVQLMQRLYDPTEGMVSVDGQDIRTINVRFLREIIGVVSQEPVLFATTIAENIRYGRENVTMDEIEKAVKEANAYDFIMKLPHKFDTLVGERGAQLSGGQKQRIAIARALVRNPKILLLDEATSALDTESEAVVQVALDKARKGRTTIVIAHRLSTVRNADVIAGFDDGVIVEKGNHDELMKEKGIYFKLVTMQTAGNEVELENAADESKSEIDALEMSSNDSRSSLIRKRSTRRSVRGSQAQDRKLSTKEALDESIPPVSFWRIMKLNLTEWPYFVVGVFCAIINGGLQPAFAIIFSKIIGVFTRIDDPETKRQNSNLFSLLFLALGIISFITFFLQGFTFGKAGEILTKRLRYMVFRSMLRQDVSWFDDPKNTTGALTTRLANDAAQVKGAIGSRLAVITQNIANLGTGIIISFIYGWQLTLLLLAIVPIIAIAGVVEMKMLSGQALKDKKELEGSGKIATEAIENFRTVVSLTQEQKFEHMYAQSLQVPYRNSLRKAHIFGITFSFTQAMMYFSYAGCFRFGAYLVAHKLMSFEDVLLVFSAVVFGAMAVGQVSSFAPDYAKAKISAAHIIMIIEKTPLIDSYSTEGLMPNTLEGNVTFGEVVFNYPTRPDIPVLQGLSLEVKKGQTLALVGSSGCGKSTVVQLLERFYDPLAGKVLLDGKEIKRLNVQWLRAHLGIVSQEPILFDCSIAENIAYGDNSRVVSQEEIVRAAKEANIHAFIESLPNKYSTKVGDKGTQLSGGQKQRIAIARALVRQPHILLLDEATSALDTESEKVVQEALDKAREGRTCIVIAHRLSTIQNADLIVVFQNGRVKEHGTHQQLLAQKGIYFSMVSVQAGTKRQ
Procedure, shortened: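 NIH-3T3-ABCB1 cells (1.5 × 10⁵/well, 48 h, kept in 60 ng/mL colchicine) were given 5 μM mitoxantrone for 30 min at 37 °C with bis-chalcone at 1 or 10 μM. Fluorescence was read by FL4 flow cytometry, ≥10 000 events. Inhibition was expressed relative to parental NIH-3T3 cells, whose maximal accumulation was taken as complete inhibition.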

[7] = molecular target: Multidrug resistance-associated protein 1 (Homo sapiens, UniProt P33527); test: Inhibition of ABCC1 (unknown origin) transfected in HEK293 cells assessed as inhibition of calcein-AM efflux up to 10 uM after 30 mins by flow cytometry relative to control; assay type: cell-based; conditions: hek293, 0.5 h
Chain of Multidrug resistance-associated protein 1 (P33527 whole entry): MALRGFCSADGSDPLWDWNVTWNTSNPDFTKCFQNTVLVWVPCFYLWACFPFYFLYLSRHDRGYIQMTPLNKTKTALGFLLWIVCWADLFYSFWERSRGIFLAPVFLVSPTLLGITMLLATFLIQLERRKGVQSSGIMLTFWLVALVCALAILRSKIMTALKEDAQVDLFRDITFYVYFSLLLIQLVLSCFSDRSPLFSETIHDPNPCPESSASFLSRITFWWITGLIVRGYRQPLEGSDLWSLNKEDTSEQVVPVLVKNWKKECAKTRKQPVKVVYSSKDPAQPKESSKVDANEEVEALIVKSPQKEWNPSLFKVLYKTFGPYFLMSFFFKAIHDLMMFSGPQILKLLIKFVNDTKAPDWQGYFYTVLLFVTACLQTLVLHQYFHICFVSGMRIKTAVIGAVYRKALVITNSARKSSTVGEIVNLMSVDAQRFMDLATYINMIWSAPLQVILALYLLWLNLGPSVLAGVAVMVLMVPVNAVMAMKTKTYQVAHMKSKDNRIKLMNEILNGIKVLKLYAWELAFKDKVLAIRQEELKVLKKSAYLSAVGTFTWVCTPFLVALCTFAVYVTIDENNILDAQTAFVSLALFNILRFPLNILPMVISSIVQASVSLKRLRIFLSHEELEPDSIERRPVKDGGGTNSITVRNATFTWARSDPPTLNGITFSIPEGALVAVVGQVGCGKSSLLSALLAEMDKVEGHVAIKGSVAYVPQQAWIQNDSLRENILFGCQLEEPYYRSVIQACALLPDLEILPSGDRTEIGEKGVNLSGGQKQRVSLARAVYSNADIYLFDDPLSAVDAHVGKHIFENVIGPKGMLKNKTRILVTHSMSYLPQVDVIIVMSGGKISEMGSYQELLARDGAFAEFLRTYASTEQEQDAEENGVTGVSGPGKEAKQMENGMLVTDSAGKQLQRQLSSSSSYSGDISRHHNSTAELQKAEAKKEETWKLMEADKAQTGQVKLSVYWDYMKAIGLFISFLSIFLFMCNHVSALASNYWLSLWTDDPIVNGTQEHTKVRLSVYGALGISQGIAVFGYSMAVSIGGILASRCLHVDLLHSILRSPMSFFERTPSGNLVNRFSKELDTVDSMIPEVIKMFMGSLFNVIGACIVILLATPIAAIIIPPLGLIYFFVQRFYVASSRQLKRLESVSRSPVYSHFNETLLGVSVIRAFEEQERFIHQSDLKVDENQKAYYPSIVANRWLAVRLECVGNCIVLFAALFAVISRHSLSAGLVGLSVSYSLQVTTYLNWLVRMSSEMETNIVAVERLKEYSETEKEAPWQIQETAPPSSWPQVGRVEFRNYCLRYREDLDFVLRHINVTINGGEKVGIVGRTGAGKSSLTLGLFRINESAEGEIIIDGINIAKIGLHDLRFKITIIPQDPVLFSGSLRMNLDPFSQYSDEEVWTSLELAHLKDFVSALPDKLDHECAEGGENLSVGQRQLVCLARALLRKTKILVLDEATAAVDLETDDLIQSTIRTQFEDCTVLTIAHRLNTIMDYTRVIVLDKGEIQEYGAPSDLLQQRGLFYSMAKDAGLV
Procedure, shortened: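 HEK293-ABCC1 cells (2 × 10⁵/well, kept in 200 μg/mL hygromycin B) were exposed to 0.2 μM calcein-AM for 30 min at 37 °C with bis-chalcone at 1 or 10 μM. Calcein was read by FL1 flow cytometry, ≥10 000 events. Inhibition was expressed relative to HEK293/pcDNA5 cells, whose maximal accumulation equals complete inhibition.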

[8] = test system: ATP-binding cassette sub-family G member 2 (Homo sapiens); test: Inhibition of ABCG2-mediated mitoxantrone efflux in mitoxantrone-selected human PANC1 cells overexpressing ABCG2; conditions: PANC-1
[9] = molecular target: T2, Broad substrate specificity ATP-binding cassette transporter ABCG2; test: Inhibition of ABCG2 (unknown origin)-mediated mitoxantrone efflux transfected in HEK293 cells assessed as potentiation of mitoxantrone-induced cytotoxicity at 0.5 uM after 72 hrs by MTT assay; assay type: cell-based; conditions: hek293, 72 h; procedure, shortened: as §2
[10] = molecular target: T2, Broad substrate specificity ATP-binding cassette transporter ABCG2; test: (§3) Inhibition of human ABCG2 ATPase activity transfected in Sf9 insect cells using quercetin as substrate after 30 mins by colorimetry relative to control
Procedure, shortened: (§4)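 Vanadate-sensitive ATPase of cholesterol-loaded human ABCG2 Sf9 membranes (0.5 mg/mL; 10 μg/sample), 50 mM Tris-HCl/50 mM NaCl pH 8.0, with 2 μM quercetin. ATP-Mg 3.9 mM, 30 min, 37 °C. Phosphate measured colorimetrically at 880 nm. Coupled activity = total minus basal, taken as 100%. IC50 is the concentration giving 50% inhibition.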

ABCG2 ATPase [11] = molecular target: T3, ABCG2 ATPase; test: as §3; conditions: human, Sf9 insect cells transfected with human ABCG2, probe quercetin; read-out: Imax; procedure, shortened: as §4
HEK293 [12] = test: Cytotoxicity against HEK293 cells after 72 hrs by MTT assay; assay type: cell-based; conditions: Homo sapiens, HEK293, 72 h; procedure, shortened: as §2
HEK293 [13] = test: Cytotoxicity against HEK293 cells overexpressing ABCG2 after 72 hrs by MTT assay; assay type: ADME, cell-based; conditions: Homo sapiens, HEK293, 72 h; procedure, shortened: as §2

Row | SMILES | inhibition at 0.5 h, 5 µM (ABCG2) [%] | EC50 [1] [µM] | further results
1 | COc1ccc(/C=C/C(=O)c2ccc(C(=O)/C=C/c3ccc(OC)c(OC)c3)cc2)cc1OC | 63 | 2.1 | 
2 | COc1ccc2[nH]cc(CCNC(=O)c3cc(=O)c4c(OCc5ccc(Br)cc5)cccc4o3)c2c1 |  | 0.094 | inhibition (INH) [2]: Active; EC50 [3]: 0.031 µM
3 | O=C(/C=C/c1ccccc1)c1ccc(C(=O)/C=C/c2ccccc2)cc1 | 13 |  | 
4 | COc1ccc(/C=C/C(=O)c2ccc(C(=O)/C=C/c3ccc(OC)cc3)cc2)cc1 | 18 |  | 
5 | COc1cc(/C=C/C(=O)c2ccc(C(=O)/C=C/c3cc(OC)c(OC)c(OC)c3)cc2)cc(OC)c1OC | 43 |  | 
6 | O=C(/C=C/c1ccc2c(c1)OCO2)c1ccc(C(=O)/C=C/c2ccc3c(c2)OCO3)cc1 | 11 |  | 
7 | COc1ccc(OC)c(/C=C/C(=O)c2ccc(C(=O)/C=C/c3cc(OC)ccc3OC)cc2)c1 | 96 | 0.7 | 
8 | O=C(/C=C/c1ccc2ccccc2c1)c1ccc(C(=O)/C=C/c2ccc3ccccc3c2)cc1 | 7 |  | 
9 | O=C(/C=C/c1cccc2ccccc12)c1ccc(C(=O)/C=C/c2cccc3ccccc23)cc1 | 13 |  | 
10 | COc1cc(OC)c(OC)cc1/C=C/C(=O)c1ccc(C(=O)/C=C/c2cc(OC)c(OC)cc2OC)cc1 | 96 | 0.3 | 
11 | O=C(O)c1ccc(/C=C/C(=O)c2ccc(C(=O)/C=C/c3ccc(C(=O)O)cc3)cc2)cc1 | 2 |  | 
12 | COc1cc(OC)c(/C=C/C(=O)c2ccc(C(=O)/C=C/c3c(OC)cc(OC)cc3OC)cc2)c(OC)c1 | 92 | 0.4 | 
13 | COc1cc(/C=C/C(=O)c2ccc(C(=O)/C=C/c3ccc(O)c(OC)c3)cc2)ccc1O | 0 |  | 
14 | O=C(/C=C/c1ccc2nccnc2c1)c1ccc(C(=O)/C=C/c2ccc3nccnc3c2)cc1 | 18 |  | 
15 | CN(C)c1ccc(/C=C/C(=O)c2ccc(C(=O)/C=C/c3ccc(N(C)C)cc3)cc2)cc1 | 34 |  | 
16 | CN(C)c1ccc(/C=C/C(=O)c2ccc(C(=O)/C=C/c3ccc(N(C)C)c4ccccc34)cc2)c2ccccc12 | 17 |  | 
17 | COc1ccc(/C=C/C(=O)c2ccc(C(=O)/C=C/c3ccc(OC)c(OC)c3OC)cc2)c(OC)c1OC | 86 | 1.4 | 

Row | SMILES | inhibition at 0.5 h, 5 µM (ABCG2) [%] | EC50 [1] [µM] | further results
18 | COc1ccc(C(=O)/C=C/c2ccc(/C=C/C(=O)c3ccc(OC)cc3)cc2)cc1 | 27 |  | 
19 | COc1cc(C(=O)/C=C/c2ccc(/C=C/C(=O)c3cc(OC)c(OC)c(OC)c3)cc2)cc(OC)c1OC | 73 | 1.1 | 
20 | COc1cccc(C(=O)/C=C/c2ccc(/C=C/C(=O)c3cccc(OC)c3)cc2)c1 | 73 | 2.3 | 
21 | COc1ccc(C(=O)/C=C/c2ccc(/C=C/C(=O)c3ccc(OC)c(OC)c3)cc2)cc1OC | 97 | 0.8 | 
22 | COc1ccc(C(=O)/C=C/c2ccc(/C=C/C(=O)c3ccc(OC)cc3OC)cc2)c(OC)c1 | 86 | 0.9 | 
23 | O=C(/C=C/c1ccc(/C=C/C(=O)c2ccc3c(c2)OCO3)cc1)c1ccc2c(c1)OCO2 | 19 |  | 
24 | COc1ccc(OC)c(C(=O)/C=C/c2ccc(/C=C/C(=O)c3cc(OC)ccc3OC)cc2)c1 | 74 | 1.3 | 
25 | O=C(/C=C/c1ccc(/C=C/C(=O)c2ccc3ccccc3c2)cc1)c1ccc2ccccc2c1 | 45 |  | 
26 | COc1cc(OC)cc(C(=O)/C=C/c2ccc(/C=C/C(=O)c3cc(OC)cc(OC)c3)cc2)c1 | 78 | 0.5 | fold induction at 0.5 h (ABCG2 ATPase [4]): 1.8; inhibition (INH) [2]: Not Active; Activity (HEK293 [5]): Non-toxic; inhibition (INH) [6]: Not Active; inhibition (INH) [7]: Not Active; EC50 [8]: 0.21 µM; inhibition (INH) [9]: Active; IC50 [10]: 0.27 µM; Emax at 0.5 h (ABCG2 ATPase [11]): 72%
27 | O=C(/C=C/c1ccc(/C=C/C(=O)c2cccc3ccccc23)cc1)c1cccc2ccccc12 | 23 |  | 
28 | O=C(/C=C/c1ccc(/C=C/C(=O)c2ccccc2)cc1)c1ccccc1 | 25 |  | 
29 | COc1ccccc1C(=O)/C=C/c1ccc(/C=C/C(=O)c2ccccc2OC)cc1 | 95 | 1.1 | 
30 | COc1cc(OC)c(C(=O)/C=C/c2ccc(/C=C/C(=O)c3cc(OC)c(OC)cc3OC)cc2)cc1OC | 41 |  | 
31 | O=C(O)c1ccc(C(=O)/C=C/c2ccc(/C=C/C(=O)c3ccc(C(=O)O)cc3)cc2)cc1 | 0 |  | 
32 | COc1cc(OC)c(C(=O)/C=C/c2ccc(/C=C/C(=O)c3c(OC)cc(OC)cc3OC)cc2)c(OC)c1 | 66 | 1.8 | 
33 | COc1cc(C(=O)/C=C/c2ccc(/C=C/C(=O)c3ccc(O)c(OC)c3)cc2)ccc1O | 28 |  | 
34 | O=C1c2c(O)ccc(O)c2C(=O)c2c(NCCNCCO)ccc(NCCNCCO)c21 [MITOXANTRONE] |  |  | IC50 (HEK293 [12]): 0.01 µM; IC50 (HEK293 [13]): 0.0266 µM

— ChEMBL document CHEMBL3232774, “Symmetric bis-chalcones as a new type of breast cancer resistance protein inhibitors with a mechanism different from that of chromones” (J Med Chem, 2014)
